Laboratory results: ChEMBL document CHEMBL4627246, “Pyroglutamide-Based P2X7 Receptor Antagonists Targeting Inflammatory Bowel Disease” (J Med Chem, 2020)
pIC50, pKi: −log10 of the molar value. Calls of active or inactive are those of the source. Unless noted, no cut-off for these calls is given here.

What was measured:
[1] = target: T1, P2X purinoceptor 7 (Homo sapiens) (UniProt Q99572); assay: Inhibition of human P2X7 expressed in human HEK293 cells assessed as reduction in BzATP-stimulated TO-PRO-3 incorporation at 10 uM preincubated with compound and TO-PRO-3 for 15 mins prior to BzATP addition and measured after 1 hr by Fluo-3AM dye based flow cytometry relative to control; type: cell-based
T1 sequence (whole entry): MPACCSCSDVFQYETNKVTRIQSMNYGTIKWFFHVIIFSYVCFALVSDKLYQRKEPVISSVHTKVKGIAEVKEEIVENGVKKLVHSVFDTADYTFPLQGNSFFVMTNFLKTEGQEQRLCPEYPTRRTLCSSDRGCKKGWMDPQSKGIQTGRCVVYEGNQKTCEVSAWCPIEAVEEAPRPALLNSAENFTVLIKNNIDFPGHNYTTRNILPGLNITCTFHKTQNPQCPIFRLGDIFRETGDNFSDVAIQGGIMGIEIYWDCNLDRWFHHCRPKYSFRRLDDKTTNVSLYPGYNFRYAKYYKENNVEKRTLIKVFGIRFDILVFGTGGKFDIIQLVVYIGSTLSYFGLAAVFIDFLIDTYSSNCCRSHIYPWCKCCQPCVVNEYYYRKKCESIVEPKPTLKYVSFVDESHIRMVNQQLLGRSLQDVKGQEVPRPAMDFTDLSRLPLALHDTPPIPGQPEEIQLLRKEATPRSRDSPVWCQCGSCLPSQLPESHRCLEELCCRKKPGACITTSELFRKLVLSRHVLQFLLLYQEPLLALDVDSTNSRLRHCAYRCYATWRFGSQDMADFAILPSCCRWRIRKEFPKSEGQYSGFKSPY
Method in brief: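 HEK-293 cells overexpressing human P2RX7 loaded with Fluo-3 AM, then incubated with TO-PRO-3 (large pore uptake) and propidium iodide (viability) plus compound (10⁻⁵ M single point) for 15 min before BzATP 100 µM. After 1 h, flow cytometry; percentage of Fluo-3/TO-PRO-3 double-positive cells calculated. Mean of n ≥ 2 with positive control.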

[2] = target: T2, P2X purinoceptor 1 (Homo sapiens) (UniProt P51575); assay: Antagonist activity at P2X1 receptor in human platelet assessed as inhibition of thrombin-induced platelet aggregation at 10 '-5 to 10^-6 mol/L pretreated with compound and LPS/BzATP for 10 mins followed by thrombin addition and measured for 8 mins by aggregometry analysis; type: cell-based
T2 sequence (whole entry): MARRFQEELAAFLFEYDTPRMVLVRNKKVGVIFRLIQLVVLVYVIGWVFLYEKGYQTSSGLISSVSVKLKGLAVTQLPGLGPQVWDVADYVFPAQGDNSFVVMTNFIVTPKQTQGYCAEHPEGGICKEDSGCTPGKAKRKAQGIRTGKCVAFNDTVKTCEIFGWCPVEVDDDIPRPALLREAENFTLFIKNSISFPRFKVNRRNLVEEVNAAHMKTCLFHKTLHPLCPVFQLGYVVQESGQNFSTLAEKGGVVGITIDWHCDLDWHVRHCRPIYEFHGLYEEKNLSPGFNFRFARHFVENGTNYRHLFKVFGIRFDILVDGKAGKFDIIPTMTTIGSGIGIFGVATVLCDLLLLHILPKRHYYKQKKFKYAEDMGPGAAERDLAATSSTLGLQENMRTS

[3] = target: T1, P2X purinoceptor 7 (Homo sapiens); assay: Antagonist activity at P2X7 receptor in human THP-1 cells assessed as inhibition of LPS and BzATP-induced IL-1beta production at 10^-5 mol/L pretreated with compound followed by LPS/BzATP addition and measured after 2 to 6 hrs by ELISA; type: cell-based
Method in brief: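 THP-1 monocytes grown in RPMI 1640 + 10% FCS, differentiated to macrophages with PMA (100nM); 10^6 cells pretreated with antagonist at 10^-5 mol/L, then exposed to LPS 10 μmol/L plus BzATP 70 μmol/L at 37 °C, 5% CO2; IL1β quantified by ELISA in samples at 2, 4 and 6 h; mean ± SD, significance P<0.05.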

HEK293 = assay: Cytotoxicity against human HEK293 cells assessed as reduction in cell viability at 10^-5 mol/L incubated for 72 hrs; type: cell-based; conditions: hek293, 72 h, 10 µM
Method in brief: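 Wild-type and P2RX7-transfected HEK293 cells exposed to compound for 72 hours; viability compared against untreated control.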

[4] = target: T1, P2X purinoceptor 7 (Homo sapiens); assay: Antagonist activity at P2X7 receptor in human THP-1 cells assessed as inhibition of LPS and BzATP-induced IL-1beta production at 10^-6 mol/L pretreated with compound followed by LPS/BzATP addition and measured after 2 to 6 hrs by ELISA; type: cell-based; conditions: TDE = time-dependent effect
Method in brief: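 PMA (100nM)-differentiated THP-1 macrophages (RPMI 1640, 10% FCS), 10^6 cells, pretreated with antagonist at […], then challenged with LPS 10 μmol/L and BzATP 70 μmol/L at 37 °C, 5% CO2; IL1β measured by ELISA, including the 6 h point; mean ± SD, P<0.05 significant.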

P2X purinoceptor 7 = target: T3, P2X purinoceptor 7 (Homo sapiens, UniProt Q99572); assay: Displacement of [3H]-A804598 from human P2X7 expressed in human HEK293 cell membrane incubated for 1 hr by microplate scintillation counting method; type: cell membranes
T3 sequence (Q99572 whole entry): T1 sequence (whole entry)

[5] = target: T1, P2X purinoceptor 7 (Homo sapiens); assay: Antagonist activity at P2X7R in human THP1 cells assessed as inhibition of LPS and BzATP-induced IL-1beta expression by measuring increase in proIL-1beta expression in cell supernatant extract at 10^-6 mol/L pretreated with compound followed by LPS/BzATP addition and measured after 6 hrs by Western blot analysis; type: cell-based; conditions: THP-1
[6] = Solubility of compound in saline at 1mg/ml; type: physicochemical; conditions: buffer
[7] = Metabolic stability in human liver microsomes assessed as intrinsic clearance at 0.2 mg/ml incubated for 60 mins by UPLC/MS-MS analysis; type: ADME, Microsome; conditions: read-out: CLH
[8] = target: T1, P2X purinoceptor 7 (Homo sapiens); assay: Antagonist activity at P2X7R in human THP1 cells assessed as inhibition of LPS and BzATP-induced ROS production at 10^-5 mol/L pretreated with compound followed by LPS/BzATP addition and measured up to 5 hrs by kinetic chemiluminescence based fluorometric analysis; type: cell-based; conditions: THP-1
Method in brief: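 PMA-differentiated THP-1 macrophages (10^5 cells) in RPMI 1640 + 10% FBS pretreated with antagonist at 10^-5 mol/L, then LPS 10 μmol/L plus BzATP 70 μmol/L at 37 °C, 5% CO2; horseradish peroxidase (50 μg/mL) and luminol (50 μM) mixture added, chemiluminescence read on a fluorometer; cell-free H2O2 serves as positive control.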

[9] = Metabolic stability in human hepatocytes; type: ADME, cell-based, Hepatocyte
[10] = Drug metabolism in mouse measured after 40 mins; type: ADME; conditions: read-out: Drug metabolism
[11] = Metabolic stability in human liver microsomes assessed as half life at 0.2 mg/ml incubated for 60 mins by UPLC/MS-MS analysis; type: ADME, Microsome

O=C(NCCc1ccccc1)[C@@H]1CCC(=O)N1Cc1ccc(Cl)cc1Cl
inhibition [1]: 0%

O=C(NCc1ccc(Cl)cc1Cl)[C@@H]1CCC(=O)N1c1cccs1
Activity [2]: inactive | inhibition [3]: Active | Activity (HEK293): Non-Toxic | inhibition [4]: Tde | pIC50 (P2X purinoceptor 7): 6.14 | pKi (P2X purinoceptor 7): 6.83 | inhibition [5]: Active | solubility [6]: Insoluble | microsomal CLint [7]: 1070 µL/min/mg | inhibition [1]: 98% | inhibition [8]: Active | Stability [9]: Unstable | metabolised at 40 min [10]: 100% | half-life [11]: 1.5 min

O=C(NCc1ccc(Cl)cc1Cl)[C@@H]1CCC(=O)N1Cc1ccccc1
inhibition [1]: 100%

COC(=O)[C@@H]1C/C(=C\NCc2ccc(Cl)cc2Cl)C(=O)N1C(=O)OC
inhibition [1]: 99%

C[n+]1ccccc1C(=O)NCc1ccc(Cl)cc1Cl.[I-]
inhibition [1]: 0%

CN1C(=O)CC[C@H]1C(=O)NCc1cc(C(F)(F)F)ccc1Cl
inhibition [1]: 0%

O=C1N[C@H](C(=O)NCc2ccc(Cl)cc2Cl)C/C1=C/NCc1ccc(Cl)cc1Cl
inhibition [1]: 0%

O=C(NCc1ccc(Cl)cc1Cl)[C@@H]1CCC(=O)N1c1nccs1
Activity [2]: inactive | inhibition [3]: Active | Activity (HEK293): Non-Toxic | inhibition [4]: Tde | pIC50 (P2X purinoceptor 7): 5.62 | pKi (P2X purinoceptor 7): 6.31 | solubility [6]: Insoluble | microsomal CLint [7]: 253 µL/min/mg | inhibition [1]: 83% | inhibition [8]: Active | Stability [9]: Unstable | metabolised at 40 min [10]: 93% | half-life [11]: 7.5 min

Cc1ccc(NC(=O)[C@@H]2CCC(=O)N2c2ccccc2)cc1
inhibition [1]: 0%

O=C(NCc1ccc(Cl)cc1Cl)[C@@H]1CCC(=O)N1c1ccc(Cl)cc1
inhibition [1]: 0%

CN(C)/C=C1\C[C@H]2C(=O)N(Cc3ccc(Cl)cc3Cl)C(N(C)C)N2C1=O (some centres not stated)
inhibition [1]: 24%

COc1ccc(N2C(=O)[C@@H]3C/C(=C\N(C)C)C(=O)N3C2N(C)C)cc1 (some centres not stated)
inhibition [1]: 0%

O=C(NCc1ccccc1)[C@@H]1CCC(=O)N1Cc1ccc(Cl)cc1Cl
inhibition [1]: 0%

O=C1N[C@H](C(=O)NCc2ccc(Cl)cc2Cl)C/C1=N\O (stereo in doubt)
inhibition [1]: 52%

CCCCCCN1C(=O)[C@@H]2CCC(=O)N2C1N(C)C (some centres not stated)
inhibition [1]: 0%

N#Cc1ccc(N2C(=O)CC[C@H]2C(=O)NCc2ccc(Cl)cc2Cl)cc1
inhibition [1]: 0%

CN1C(=O)CC[C@H]1C(=O)NCc1cccc(C(F)(F)F)c1Cl [GSK1482160]
inhibition [3]: Active | inhibition [4]: Tde | pIC50 (P2X purinoceptor 7): 6.48 | pKi (P2X purinoceptor 7): 7.17 | solubility [6]: Insoluble | microsomal CLint [7]: 2.8 µL/min/mg | inhibition [1]: 98% | inhibition [8]: Active | Stability [9]: Stable | metabolised at 40 min [10]: 4.4% | half-life [11]: 800 min

COc1ccc(CN2C(=O)CC[C@H]2C(=O)NCCc2ccccc2)cc1
inhibition [1]: 0%

O=C(NCC1CCCCC1)[C@@H]1CCC(=O)N1c1ccccc1
inhibition [1]: 0%

CN(C)C(=O)[C@@H]1CCC(=O)N1
inhibition [1]: inactive

O=C(NCc1ccc(Cl)cc1Cl)[C@@H]1CCC(=O)N1C(c1ccccc1)c1ccccc1
inhibition [1]: 0%

O=C(NCc1ccccc1Cl)[C@@H]1CCC(=O)N1Cc1ccccc1
inhibition [1]: 0%
